Data set [1] relates to Leishmania donovani. The data set is described as follows: Antileishmanial activity against promastigote form of Leishmania donovani LV82 infected in BALB/c mouse assessed as reduction in liver parasitemia at 10 mg/kg/day, po administered for 5 days relative to untreated control. It is filed as functional. Set-up: scale not given: the % may be the effect or the level left. An outline of the steps: (§1)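 Female BALB/c mice infected with L. donovani; treated daily for five days starting one week post infection, test agent ip in water, miltefosine orally at 10 mg/kg/day; liver parasitemia counted microscopically two weeks post infection; % reduction versus infected untreated controls; groups of four, mean ± SD; P<0.05 versus untreated.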

Data set [2] relates to Leishmania donovani. The data set is described as follows: Antileishmanial activity against amastigote form of Leishmania donovani LV82 expressing beta-lactamase infected in CD1 mouse macrophages after 72 hrs by nitrocefin-based spectrophotometric analysis. It is filed as functional, organism-based. The conditions noted are these: LV82, 72 h. An outline of the steps: (§2)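 Intracellular amastigotes in macrophages; absorbance read-out with uninfected and infected control wells; IC50 from dose–response curves; mean ± SD of at least three determinations, each run in triplicate.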

For another data set, the system named is Leishmania amazonensis. The data set is described as follows: Antileishmanial activity against amastigote form of Leishmania amazonensis expressing beta-lactamase infected in CD1 mouse macrophages after 72 hrs by nitrocefin-based spectrophotometric analysis. It is filed as functional, organism-based. An outline of the steps: as §2
Another data set relates to J774. The data set is described as follows: Cytotoxicity against mouse J774 cells. It is filed as cell-based. An outline of the steps:
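J774 macrophages exposed to compounds; IC50 reported in nM as mean ± SD of at least three determinations.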

For data set [3], the system named is Leishmania donovani. Kind of data set: Antileishmanial activity against promastigote form of Leishmania donovani LV82 infected in BALB/c mouse assessed as reduction in liver parasitemia at 30 mg/kg/day, ip administered for 5 days starting 1 week post-infection measured after 2 weeks relative to untreated control. Conditions: route intraperitoneal. Further details: scale not given: the % may be the effect or the level left. It is filed as functional. An outline of the steps: as §1

The test system of data set [4] is Mus musculus. Kind of data set: Toxicity in BALB/c mouse assessed as adverse effects at 30 mg/kg/day, ip administered for 5 days. It is filed as organism-based. Set-up: route intraperitoneal. The conditions noted are these: in vivo, 120 h.
Data set [5] in a line: Selectivity index, ratio of IC50 for mouse J774 cells to IC50 for Leishmania donovani. It is filed as toxicity, cell-based. Conditions: J774 cells versus Leishmania donovani, read-out: Ratio IC50. An outline of the steps: (§3)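 SI calculated as IC50 against J774 macrophages divided by IC50 against intracellular Leishmania, each IC50 from mean of at least three determinations.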

The test system of data set [6] is Mus musculus. Kind of data set: Gastrointestinal toxicity in BALB/c mouse assessed as black and swollen colon at 30 mg/kg, ip measured within 24 hrs by necroscopic analysis. It is filed as organism-based. Set-up: dose 30 mg/kg, route intraperitoneal. Conditions: in vivo.
Data set [7] in a line: Selectivity index, ratio of IC50 for mouse J774 cells to IC50 for Leishmania amazonensis. It is filed as toxicity, cell-based. Conditions: J774 cells versus Leishmania amazonensis, read-out: Ratio IC50. An outline of the steps:
as §3

In data set [8] the test system is Mus musculus. The data set is described as follows: Gastrointestinal toxicity in BALB/c mouse assessed as black and swollen stomach at 30 mg/kg, ip measured within 24 hrs by necroscopic analysis. It is filed as organism-based. Conditions: in vivo. Further details: dose 30 mg/kg, route intraperitoneal.
The test system of data set [9] is Mus musculus. The data set is described as follows: Gastrointestinal toxicity in BALB/c mouse assessed as black and swollen intestine at 30 mg/kg, ip measured within 24 hrs by necroscopic analysis. Set-up: dose 30 mg/kg, route intraperitoneal. It is filed as organism-based. Conditions: in vivo.
Data set [10] relates to Mus musculus. The data set is described as follows: Toxicity in BALB/c mouse assessed as mortality at 30 mg/kg, ip measured within 24 hrs. Further details: dose 30 mg/kg, route intraperitoneal. It is filed as organism-based. The conditions noted are these: in vivo.
The subject of data set [11] is Mus musculus. The data set is described as follows: Toxicity in BALB/c mouse assessed as tremors at 30 mg/kg/day, ip measured from day 2 to 3. It is filed as organism-based. Set-up: route intraperitoneal. Conditions: in vivo.
Data set [12] deals with Mus musculus. The data set is described as follows: Toxicity in BALB/c mouse assessed as hyperactivity at 30 mg/kg/day, ip measured from day 2 to 3. It is filed as organism-based. Set-up: route intraperitoneal. Conditions: in vivo.

Data on eight compounds can be found in ChEMBL document CHEMBL2157894, “Antileishmanial bis-arylimidamides: DB766 analogs modified in the linker region and bis-arylimidamide structure-activity relationships” (Bioorg Med Chem Lett, 2012).

Consider `CCCCCCCCCCCCCCCCOP(=O)([O-])OCC[N+](C)(C)C` [MILTEFOSINE], for which, in the data set on Leishmania donovani [1], the Activity was 96%.

Take `CC(C)Oc1cc(-c2ccc(-c3ccc(NC(=N)c4ccccn4)c(OC(C)C)c3)o2)ccc1NC(=N)c1ccccn1.CS(=O)(=O)O`: the IC50 in the data set on Leishmania donovani [2] was 26 nM; in the data set with Leishmania amazonensis, 290 nM; with J774 it was 10 µM. The figures for the Activity in the data set on Leishmania donovani [3] and in the data set on Mus musculus [4] were 32% and “Non-toxic”, respectively. Also, the selectivity ratio in data set [5] was found to be 385.

On to `CC(C)Oc1cc(NC(=N)c2ccccn2)ccc1-c1ccc(-c2ccc(NC(=N)c3ccccn3)cc2)o1.CS(=O)(=O)O`, for which the 50% inhibitory concentration (IC50) stood at 5.3 nM with Leishmania donovani [2], 93 nM in the data set with Leishmania amazonensis and 11 µM with J774. In addition, the Activity entry in the data set with Mus musculus [6], in the data set on Mus musculus [8], in the data set with Mus musculus [9] and in the data set on Mus musculus [10] was “Toxic” each time. Moreover, the selectivity ratio in [7] was 115; in [5] it was 2080.

Regarding `COc1cc(NC(=N)c2ccccn2)ccc1-c1ccc(-c2ccc(NC(=N)c3ccccn3)cc2OC(C)C)o1.CS(=O)(=O)O`, the figures for the IC50 with Leishmania donovani [2], in the data set on Leishmania amazonensis and with J774 were 7 nM, 110 nM and 14 µM, respectively. For the same compound, the selectivity ratio in data set [7] is 127; in data set [5], 2000. Besides, the Activity entry in the data set with Mus musculus [11] and in the data set with Mus musculus [12] was “Toxic” in each case.

`C[C@@H]1[C@H](O)[C@@H](C)/C=C/C=C/C=C/C=C/C=C/C=C/C=C/[C@H](O[C@@H]2O[C@H](C)[C@@H](O)[C@H](N)[C@@H]2O)C[C@@H]2O[C@](O)(C[C@@H](O)C[C@@H](O)[C@H](O)CC[C@@H](O)C[C@@H](O)CC(=O)O[C@H]1C)C[C@H](O)[C@H]2C(=O)O` [AMPHOTERICIN B]: the IC50 with Leishmania donovani [2] was found to be 45 nM.

For `CC(C)Oc1cc(NC(=N)c2ccccn2)ccc1-c1ccc(-c2ccc(NC(=N)c3ccccn3)cc2F)o1.CS(=O)(=O)O`, the IC50 was found to be 150 nM in the data set on Leishmania donovani [2], 190 nM in the data set on Leishmania amazonensis and 27 µM with J774. Besides, the selectivity ratio amounted to 142 in data set [7] and 180 in data set [5]. In addition, the Activity result in the data set on Mus musculus [11] and in the data set on Mus musculus [12] was “Toxic” in each case.

For the compound `CS(=O)(=O)O.Cc1cc(NC(=N)c2ccccn2)ccc1-c1ccc(-c2ccc(NC(=N)c3ccccn3)cc2OC(C)C)o1`, the IC50 turned out to be 21 nM in the data set on Leishmania donovani [2], 49 nM with Leishmania amazonensis and 13 µM in the data set with J774. In addition, the results for the selectivity ratio in [7] and in data set [5] were 265 and 619, respectively. The Activity entry in the data set with Mus musculus [11] and in the data set on Mus musculus [12] was “Toxic” throughout.

On to `COc1cc([C@@H]2c3cc4c(cc3[C@H](O)[C@H]3COC(=O)[C@H]23)OCO4)cc(OC)c1OC` [PODOFILOX], for which the IC50 in the data set on J774 was determined as 0.018 µM.
